# Laboratory results published in paper PMC3076219 (European journal of immunology, 2009).
# B1: CXCL7: recombinant human chemokine, rather CXCR2 specific (protein, UniProt P02775 59-128, looked up)
# Neutrophil-activating peptide …: AELRCMCIKTTSGIHPKNIQSLEVIGKGTHCNQVEVIATLKDGRKICLDPDAPRIKKIVQKKLAGDESAD
# modifications: Neutrophil-activating peptide 2
# Tests used:
# [1] = tested on: P2X7; settings: P2X7 receptor blockers; monocytes; ref [14]; cited from earlier work
# [2] = tested on: neutrophils; assay: Cross-desensitization of calcium mobilization of neutrophils; format: cell-based, human; settings: for cross-desensitization of response to fMLF by LL-37, CXCL7, CXCL1: data not shown
# [3] = tested on: CXCR2; assay: CXCR2 surface expression on monocytes; format: cell-based, human; settings: Supporting information Fig. 2
# [4] = tested on: CXCR1; assay: CXCR1 surface expression on neutrophils, flow cytometry; format: cell-based, human; settings: 3h; for CXCR1 down-regulation at higher dose: 50 nM; for CXCR1 surface expression, chemokine treated: 1 nM, 5 nM, 10 nM (50 nM), Fig. 2E-G
# Outline: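 Human blood neutrophils were isolated by dextran sedimentation and Ficoll (>95% CD16+) and held at 5×10^6/mL in RPMI 1640 with 1% FBS. They were treated 3h with a dose series (test peptide 1–10 µM; chemokines 1, 5, 10, 50 nM) or with 5 µM for 0.5–3h. Cells were blocked in 10% human serum and stained with anti-CXCR1-APC/anti-CXCR2-FITC or anti-P2X7-FITC, plus anti-CD16. Read-out was flow cytometry GMFI.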
# [5] = tested on: monocytes; assay: Migration of monocytes, 24-well Transwell; format: cell-based, human; settings: LL-37 5 µM, CXCL1 50 nM, WKYMVm 5 µM, ATP 50 µM, BzATP 50 µM; 90 min, 37°C; Fig. 7F
# Outline: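 CFSE-labelled monocytes or THP-1 cells (5 µM, 5 min RT) at 2×10^6/mL in phenol-red-free RPMI 1640 with 1% FBS went in the Transwell upper chamber (3-µm pores). Stimuli in the lower chamber included CXCL1 50 nM, WKYMVm 5 µM and ATP/BzATP 50 µM. Cells were used with or without 20 min preincubation with 10 µM CXCR2 antagonist. Incubation at 37 °C lasted 90 min for monocytes and 2 h for THP-1. Lower-well cells were read at 495 nm against a standard curve, in quadruplicate.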
# [6] = tested on: THP-1 cells; assay: Calcium mobilization in THP-1 cells; format: cell-based; settings: THP-1; Fig. 7C
# Outline: (§1)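 Peripheral blood monocytes (kit-isolated from PBMC, CD14-checked) or THP-1 cells at 10^7/mL were loaded with 5 µM Indo-1-AM for 7 min at 37 °C, then held 10 min at RT and washed in cold PBS. Cells were run at 2×10^6/mL in KRP (PBS, 1.5 mM CaCl2, 1.5 mM MgSO4). After baseline they got a first stimulus, then a second. Flow cytometry used 351 nm excitation and the 405:485 nm ratio, gating live cells. Three independent experiments.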
# [7] = tested on: neutrophils; assay: Calcium mobilization of neutrophils; format: cell-based, human; settings: ATP 5 µM; for [Ca2+]i time of decline to baseline: fMLF 100 nM, CXCL8 10 nM, Fig. 3A
# [8] = tested on: CXCR2; assay: CXCR2 surface expression on neutrophils, flow cytometry; format: cell-based, human; settings: 3h; for CXCR2 surface expression, chemokine treated: 1 nM, 5 nM, 10 nM (50 nM), Fig. 2E-G
# [9] = tested on: monocytes; assay: Calcium mobilization in monocytes; format: cell-based, human; settings: ATP or WKYMVm first, then LL-37; Fig. 7D
# Outline: as §1
# [10] = tested on: CXCR1; settings: ref [33], [34]; cited from earlier work
# [11] = tested on: CXCR2; settings: ref [33], [34]; cited from earlier work
# [12] = tested on: CXCR1; assay: Calcium mobilization in HEK293/CXCR1 cells; format: cell-based, human; settings: Indo-1; Fig. 7A-B
# Outline: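 CXCR1-transfected HEK293 cells were loaded with 5 µM Indo-1-AM in 5 µM pluronic F-127/PBS for 30 min at RT. They were washed in cold PBS, spun at 200 × g for 10 min at 4 °C and suspended in PBS with calcium and magnesium. Stimulation followed baseline recording. Flow cytometric [Ca2+]i was read as the 405:485 nm emission ratio with 351 nm excitation. Three independent experiments.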
# [13] = tested on: 125I-CXCL8 specific binding sites on neutrophils (CXCR1/2); assay: Competition with 125I-CXCL8 for binding to neutrophils; design: species or system human; settings: 1.25 nM 125I-CXCL8, 2h on ice, triplicate, dose-dependent, Fig. 5B
# [14] = tested on: CXCR2 transfected HEK293 cells; assay: Secondary necrosis of CXCR2 transfected HEK293 cells; format: cell-based; settings: Supporting information Fig. 4
# [15] = tested on: CXCR2; assay: Calcium mobilization in HEK293/CXCR2 cells; format: cell-based, human; settings: Indo-1; Fig. 7A-B
# Outline: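 They were washed in cold PBS, pelleted at 200 × g for 10 min at 4 °C, and resuspended in PBS with Ca/Mg. […] [Ca2+]i was read as the 405:485 nm ratio by flow cytometry, gating on living cells.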
# [16] = tested on: CXCR1; assay: Confocal analysis of CXCR1 internalization in neutrophils; format: cell-based, human; settings: 37°C
# Outline: (§2)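 Neutrophils came from citrated donor blood by dextran sedimentation and Ficoll gradient. […] Cells were fixed in 2% paraformaldehyde, permeabilised with saponin and blocked with human serum. Anti-CXCR1 or anti-CXCR2 mAb (4°C), then Alexa 488 anti-mouse IgG, DAPI mount, confocal imaging; three independent experiments.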
# [17] = tested on: CXCR2; assay: Confocal analysis of CXCR2 internalization in neutrophils; format: cell-based, human; settings: 37°C
# Outline: as §2
# [18] = tested on: CXCR1 transfected HEK293 cells; assay: Secondary necrosis of CXCR1 transfected HEK293 cells; format: cell-based; settings: Supporting information Fig. 4
# [19] = ATP 30 µM, 300 µM, 3000 µM, Fig. 2C
# [20] = fMLF 50 nM, 100 nM, 200 nM, Fig. 2A
# [21] = CXCL7 50 nM or CXCL1 50 nM, 60 min, data not shown
# [22] = LL-37 5 µM or CXCL8 50 nM, 1 h, Fig. 8
molecule,measurement,setting,value
CN([C@@H](Cc1ccc(OS(=O)(=O)c2cccc3cnccc23)cc1)C(=O)N1CCN(c2ccccc2)CC1)S(=O)(=O)c1cccc2cnccc12 [KN62],block of LL-37-induced release of IL-1β,[1],did not completely block the release of IL-1β
"Nc1ncnc2c1ncn2[C@@H]1O[C@H](COP(=O)(O)OP(=O)(O)OP(=O)(O)O)[C@@H](O)[C@H]1O [ATP, reference compound]",cross-desensitization of LL-37 response by ATP,"[2]; ATP first, then LL-37, Supporting information Fig. 3A-B",unable to block calcium mobilization stimulated by LL-37 in neutrophils
same,CXCR2 down-regulation on monocytes,[3],"but not ATP or BzATP, all down-regulate CXCR2"
same,CXCR1 surface expression,[4]; [19],no down-regulation of either CXCR1 or CXCR2
same,stimulation of migration of monocytes,[5],only LL-37 stimulated migration of monocytes
same,block of LL-37 induced calcium mobilization by ATP / BzATP,[6],able to partially block
same,[Ca2+]i time of decline to baseline,[7],≤ 200 s
same,calcium flux response in the absence of extracellular Ca2+,"[7]; PBS without calcium and magnesium, LL-37 5 µM, WKYMVm 5 µM, Fig. 3C",only the WKYMVm peptide is capable of generating a calcium flux response
same,CXCR2 surface expression,[8]; [19],no down-regulation of either CXCR1 or CXCR2
same,cross-block of LL-37 stimulated calcium mobilization in monocytes,[9],neither ATP nor WKYMVm cross-block LL-37 stimulated calcium mobilization
CXCL6: CXC chemokine,affinity for CXCR1,[10],high affinity
same,affinity for CXCR2,[11],high affinity
Nc1ncnc2c1ncn2[C@@H]1O[C@H](COP(=O)(O)OP(=O)(O)OP(=O)(O)O)[C@@H](OC(=O)c2ccc(C(=O)c3ccccc3)cc2)[C@H]1O [BzATP],CXCR2 down-regulation on monocytes,[3],"but not ATP or BzATP, all down-regulate CXCR2"
same,stimulation of migration of monocytes,[5],only LL-37 stimulated migration of monocytes
same,block of LL-37 induced calcium mobilization by ATP / BzATP,[6],not BzATP was able to partially block
Nc1ncnc2c1ncn2[C@@H](C=O)O[C@@H](C=O)COP(=O)(O)OP(=O)(O)OP(=O)(O)O [oxATP],block of LL-37-induced release of IL-1β,[1],did not completely block the release of IL-1β
CXCL2: CXC chemokine,affinity for CXCR2,[11],high affinity
CXCL3: CXC chemokine,affinity for CXCR2,[11],high affinity
fMLF [reference compound],CXCR1 surface expression,[4]; [20],caused down-regulation of both CXCR2 and CXCR1 expression with similar kinetics
same,[Ca2+]i time of decline to baseline,[7],≤ 200 s
same,CXCR2 surface expression,[8]; [20],caused down-regulation of both CXCR2 and CXCR1 expression with similar kinetics
CXCL5: CXC chemokine,affinity for CXCR2,[11],high affinity
"CXCL1: recombinant human chemokine, predominantly CXCR2 specific",calcium mobilization in CXCR1 transfected HEK293 cells,[12],only CXCL8 gave a response
same,maximum competition of 125I-CXCL8 binding,[13]; 2×10^6 cells,around 50%
same,displacement of 125I-CXCL8,[13],partly displace
same,"cross-desensitization of response to fMLF by LL-37, CXCL7, CXCL1",[2],do not cross-sensitize fMLF stimulation
same,"generation of secondary necrotic cells, HEK293/CXCR2",[14],not with CXCL1
same,CXCR2 down-regulation on monocytes,[3],down-regulate CXCR2
same,CXCR1 down-regulation at higher dose,[4],down-regulate CXCR1 at higher doses
same,"CXCR1 surface expression, chemokine treated",[4],down-regulated CXCR2 but not CXCR1
same,calcium mobilization in CXCR2 transfected HEK293 cells,[15],weak but similar patterns of calcium mobilization
same,stimulation of migration of monocytes,[5],only LL-37 stimulated migration of monocytes
same,affinity for CXCR2,[11],high affinity
same,CXCR1 translocation (internalization),[16]; [21],caused only CXCR2 receptor translocation to the cytoplasm
same,"CXCR2 surface expression, chemokine treated",[8],down-regulated CXCR2 but not CXCR1 in a limited dose-dependent manner
same,CXCR2 translocation (internalization),[17]; [21],caused only CXCR2 receptor translocation to the cytoplasm
same,"generation of secondary necrotic cells, HEK293/CXCR1",[18],not with CXCL1
CXCL8: recombinant human chemokine that binds both CXCR1/2,calcium mobilization in CXCR1 transfected HEK293 cells,[12],gave a response
same,cross-desensitization of response to CXCL1,"[2]; CXCL8 10 nM first, CXCL1 10 nM 160 s later, Fig. 4C",completely blocked
same,cross-desensitization of response to CXCL7,"[2]; CXCL8 10 nM first, CXCL7 10 nM 160 s later, Fig. 4B",completely blocked
same,cross-desensitization of response to LL-37,"[2]; CXCL8 10 nM first, LL-37 5 µM 160 s later, Fig. 4A",completely blocked
same,cross-desensitization of response to fMLF,"[2]; CXCL8 10 nM first, fMLF 100 nM 160 s later, Fig. 4D",failed to cross-sensitize fMLF stimulation
same,affinity for CXCR1,[10],high affinity
same,CXCR2 down-regulation on monocytes,[3],down-regulate CXCR2
same,"CXCR1 surface expression, chemokine treated",[4],significantly down-regulated both CXCR1 and CXCR2
same,calcium mobilization in CXCR2 transfected HEK293 cells,[15],weak but similar patterns of calcium mobilization
same,affinity for CXCR2,[11],high affinity
same,[Ca2+]i time of decline to baseline,[7],less than 100 s
same,CXCR1 translocation (internalization),[16]; [22],translocation of both CXCR1 and CXCR2 to the cytoplasm
same,"CXCR2 surface expression, chemokine treated",[8],significantly down-regulated both CXCR1 and CXCR2
same,CXCR2 translocation (internalization),[17]; [22],translocation of both CXCR1 and CXCR2 to the cytoplasm
B1,"cross-desensitization of response to fMLF by LL-37, CXCL7, CXCL1",[2],do not cross-sensitize fMLF stimulation
same,CXCR1 down-regulation at higher dose,[4],down-regulate CXCR1 at higher doses
same,"CXCR1 surface expression, chemokine treated",[4],less discriminatory towards CXCR2 compared to LL-37
same,affinity for CXCR2,[11],high affinity
same,CXCR1 translocation (internalization),[16]; [21],caused only CXCR2 receptor translocation to the cytoplasm
same,CXCR2 translocation (internalization),[17]; [21],caused only CXCR2 receptor translocation to the cytoplasm
